Source: ChEMBL document CHEMBL5303300, “EUbOPEN Chemogenomics Library - Multiplex” (2023)
Values joined by “and” are separate entries in the source; they are usually repeats but may differ in a detail not shown here. Equal values may be shown once.

Tests used:
U2OS = experiment: Multiplex assay against U2OS; assay type: toxicity, cell-based; conditions: human, number of replicates 2
How it was run: (§1)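 Hoechst33342, BioTracker Green Microtubule Cytoskeleton Dye, MitoTracker Red and Annexin V Alexa Fluor 680 were added to live cells at seeding, and imaging on a CQ1 microscope at 37°C and 5% CO2 followed compound addition. Gating by CellPathfinder machine learning separated cells into Hoechst high-intensity objects or normal cells, then normal cells into healthy, pyknosed or fragmented nuclei, then pyknosed cells into mitotic or apoptotic. Per cents of healthy-nucleus cells are reported for the tubulin, mitochondrial-mass and membrane-permeability phenotypes.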

Fibroblast = experiment: Multiplex assay against human fibroblast; assay type: toxicity, cell-based; conditions: number of replicates 2; how it was run: as §1
[1] = 24 h, 10 µM, compound concentration 10 uM
[2] = 48 h, 1 µM, compound concentration 1 uM
[3] = 48 h, 10 µM, compound concentration 10 uM
[4] = 12 h, 1 µM, compound concentration 1 uM
[5] = 12 h, 10 µM, compound concentration 10 uM
[6] = 24 h, 1 µM, compound concentration 1 uM

CC(=O)N(CCN(C)C)c1ccc(N/C(=C2\C(=O)Nc3cc(Cl)ccc32)c2ccccc2)cn1
Population Apoptotic (%) (U2OS; [1]): 93% and 88% | Population Fragmented Nuclei (%) (U2OS; [1]): 10% and 16% | Population Healthy Nuclei (%) (U2OS; [1]): 31% and 23% | Population Hoechst High Intensity Objects (%) (U2OS; [1]): 3% and 4% | Population Membrane Permeable-Phenotype (%) (U2OS; [1]): 61% and 50% | Population Mitochondria Different-Phenotype (%) (U2OS; [1]): 76% and 90% | Population Mitotic Cells (%) (U2OS; [1]): 6% and 11% | Population Normal (%) (U2OS; [1]): 96% and 95% | Population Pyknosed Nuclei (%) (U2OS; [1]): 57% and 60% | Population Tubulin-Different-Phenotype (%) (U2OS; [1]): 87% and 90% | Population Apoptotic (%) (U2OS; [2]): 82% and 88% | Population Fragmented Nuclei (%) (U2OS; [2]): 3% and 13% | Population Healthy Nuclei (%) (U2OS; [2]): 86% and 66% | Population Hoechst High Intensity Objects (%) (U2OS; [2]): 0% | Population Membrane Permeable-Phenotype (%) (U2OS; [2]): 2% and 10% | Population Mitochondria Different-Phenotype (%) (U2OS; [2]): 1% and 5% | Population Mitotic Cells (%) (U2OS; [2]): 18% and 11% | Population Normal (%) (U2OS; [2]): 99% and 100% | Population Pyknosed Nuclei (%) (U2OS; [2]): 9% and 19% | Population Tubulin-Different-Phenotype (%) (U2OS; [2]): 67% and 47% | Population Apoptotic (%) (U2OS; [3]): 92% and 100% | Population Fragmented Nuclei (%) (U2OS; [3]): 26% and 38% | Population Healthy Nuclei (%) (U2OS; [3]): 11% and 2% | Population Hoechst High Intensity Objects (%) (U2OS; [3]): 3% and 2% | Population Membrane Permeable-Phenotype (%) (U2OS; [3]): 52% and 100% | Population Mitochondria Different-Phenotype (%) (U2OS; [3]): 48% and 100% | Population Mitotic Cells (%) (U2OS; [3]): 7% and 0% | Population Normal (%) (U2OS; [3]): 96% and 98% | Population Pyknosed Nuclei (%) (U2OS; [3]): 61% and 59% | Population Tubulin-Different-Phenotype (%) (U2OS; [3]): 100% | Population Apoptotic (%) (Fibroblast; [4]): 45% and 32% | Population Fragmented Nuclei (%) (Fibroblast; [4]): 15% and 19% | Population Healthy Nuclei (%) (Fibroblast; [4]): 54% and 64% | Population Hoechst High Intensity Objects (%) (Fibroblast; [4]): 0% | Population Membrane Permeable-Phenotype (%) (Fibroblast; [4]): 13% and 3% | Population Mitochondria Different-Phenotype (%) (Fibroblast; [4]): 2% and 4% | Population Mitotic Cells (%) (Fibroblast; [4]): 54% and 67% | Population Normal (%) (Fibroblast; [4]): 100% | Population Pyknosed Nuclei (%) (Fibroblast; [4]): 30% and 16% | Population Tubulin-Different-Phenotype (%) (Fibroblast; [4]): 26% and 21% | Total Cell Count (Fibroblast; [4]): 176 and 230 | Population Apoptotic (%) (Fibroblast; [5]): 60% and 50% | Population Fragmented Nuclei (%) (Fibroblast; [5]): 15% and 20% | Population Healthy Nuclei (%) (Fibroblast; [5]): 50% and 56% | Population Hoechst High Intensity Objects (%) (Fibroblast; [5]): 0% | Population Membrane Permeable-Phenotype (%) (Fibroblast; [5]): 6% and 10% | Population Mitochondria Different-Phenotype (%) (Fibroblast; [5]): 35% and 27% | Population Mitotic Cells (%) (Fibroblast; [5]): 39% and 50% | Population Normal (%) (Fibroblast; [5]): 100% and 99% | Population Pyknosed Nuclei (%) (Fibroblast; [5]): 33% and 22% | Population Tubulin-Different-Phenotype (%) (Fibroblast; [5]): 88% and 81% | Total Cell Count (Fibroblast; [5]): 151 and 211 | Population Apoptotic (%) (Fibroblast; [6]): 60% and 63% | Population Fragmented Nuclei (%) (Fibroblast; [6]): 17% and 22% | Population Healthy Nuclei (%) (Fibroblast; [6]): 56% and 62% | Population Hoechst High Intensity Objects (%) (Fibroblast; [6]): 0% | Population Membrane Permeable-Phenotype (%) (Fibroblast; [6]): 7% | Population Mitochondria Different-Phenotype (%) (Fibroblast; [6]): 1% and 4% | Population Mitotic Cells (%) (Fibroblast; [6]): 39% and 36% | Population Normal (%) (Fibroblast; [6]): 99% | Population Pyknosed Nuclei (%) (Fibroblast; [6]): 26% and 15% | Population Tubulin-Different-Phenotype (%) (Fibroblast; [6]): 25% and 24% | Total Cell Count (Fibroblast; [6]): 176 and 221 | Population Apoptotic (%) (Fibroblast; [1]): 81% and 82% | Population Fragmented Nuclei (%) (Fibroblast; [1]): 17% and 15% | Population Healthy Nuclei (%) (Fibroblast; [1]): 41% and 46% | Population Hoechst High Intensity Objects (%) (Fibroblast; [1]): 2% and 0% | Population Membrane Permeable-Phenotype (%) (Fibroblast; [1]): 8% and 3% | Population Mitochondria Different-Phenotype (%) (Fibroblast; [1]): 63% and 70% | Population Mitotic Cells (%) (Fibroblast; [1]): 18% and 17% | Population Normal (%) (Fibroblast; [1]): 97% and 100% | Population Pyknosed Nuclei (%) (Fibroblast; [1]): 41% and 37% | Population Tubulin-Different-Phenotype (%) (Fibroblast; [1]): 90% and 83% | Total Cell Count (Fibroblast; [1]): 149 and 170 | Population Apoptotic (%) (Fibroblast; [2]): 80% and 68% | Population Fragmented Nuclei (%) (Fibroblast; [2]): 19% and 25% | Population Healthy Nuclei (%) (Fibroblast; [2]): 59% and 61% | Population Hoechst High Intensity Objects (%) (Fibroblast; [2]): 0% | Population Membrane Permeable-Phenotype (%) (Fibroblast; [2]): 9% and 7% | Population Mitochondria Different-Phenotype (%) (Fibroblast; [2]): 2% and 5% | Population Mitotic Cells (%) (Fibroblast; [2]): 20% and 31% | Population Normal (%) (Fibroblast; [2]): 99% and 100% | Population Pyknosed Nuclei (%) (Fibroblast; [2]): 21% and 13% | Population Tubulin-Different-Phenotype (%) (Fibroblast; [2]): 36% and 29% | Total Cell Count (Fibroblast; [2]): 167 and 217 | Population Apoptotic (%) (Fibroblast; [3]): 94% and 95% | Population Fragmented Nuclei (%) (Fibroblast; [3]): 25% and 23% | Population Healthy Nuclei (%) (Fibroblast; [3]): 25% and 17% | Population Hoechst High Intensity Objects (%) (Fibroblast; [3]): 0% | Population Membrane Permeable-Phenotype (%) (Fibroblast; [3]): 15% and 6% | Population Mitochondria Different-Phenotype (%) (Fibroblast; [3]): 48% and 43% | Population Mitotic Cells (%) (Fibroblast; [3]): 5% and 4% | Population Normal (%) (Fibroblast; [3]): 99% and 100% | Population Pyknosed Nuclei (%) (Fibroblast; [3]): 48% and 58% | Population Tubulin-Different-Phenotype (%) (Fibroblast; [3]): 89% and 81% | Total Cell Count (Fibroblast; [3]): 152 and 178
